The text below walks through data of ChEMBL document CHEMBL4425094, “Novel Benzo[a]quinolizidine Analogs Induce Cancer Cell Death through Paraptosis and Apoptosis” (J Med Chem, 2016).

The subject of test [1] is PC-3. Put plainly: Induction of cell cycle arrest in human PC3 cells assessed as accumulation in G2 phase at 0.5 uM after 24 hrs by […]propidium iodide based flow cytometric analysis (reference value: 16.3 to 25 %). It counts as functional. Background: A flow cytometer gives signals particle by particle.
The test system of test [2] is PC-3. Put plainly: Induction of cell cycle arrest in human PC3 cells assessed as accumulation in G2 phase at 1 uM after 24 hrs by […]propidium iodide based flow cytometric analysis (reference value: 16.3 to 25 %). It counts as functional.
The test system of test [3] is PC-3. Nature of the test: Induction of apoptosis in human PC3 cells assessed as viable cells at 2 uM after 24 hrs by Annexin V-FITC/propidium iodide based flow cytometric analysis (reference value: 95.4 %). The note with it: PC-3, 24 h, read-out: Activity. It counts as functional. Put shortly:
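PC3 cells exposed to 0.5, 1 or 2 μM for 24 h, then stained with Annexin V-FITC and PI and analyzed by FACSCalibur flow cytometry. Populations assigned as necrotic (Annexin V−/PI+), late apoptotic (double positive), normal (Annexin V−/PI−) and early apoptotic (Annexin V+/PI−). DMSO vehicle control.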

Test [4] has as its system PC-3. Nature of the test: Induction of cytoplasmic vacuolation in human PC3 cells assessed as formation of small vacuoles at 1 uM after 4 hrs by phase-contrast microscopic analysis. It counts as functional, cell-based. The procedure, abridged: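 PC3 cells in RPMI 1640 with 10% FBS at 37 °C, 5% CO2, treated with 1 μM agent for 0−24 h; DMSO vehicle control. Vacuole appearance, size and number followed over time by phase-contrast microscopy at constant magnification.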

Test [5] has as its system PC-3. Nature of the test: Induction of apoptosis in human PC3 cells assessed as PARP cleavage after 24 hrs by Western blot analysis. The format is functional, cell-based. Put shortly: (§1)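 PC3 cells in RPMI 1640 with 10% FBS, treated with compound for timed intervals. DMSO vehicle control. Lysis in RIPA buffer, 40 μg protein per lane on SDS-PAGE, transfer to nitrocellulose. Primary antibodies overnight at 4 °C, HRP-secondary 45 min, ECL detection. GAPDH or β-actin used as loading control.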
For orientation: Immunoblotting shows a protein as a band on a membrane.

The test system of test [6] is PC-3. Put plainly: Induction of endoplasmic reticulum derived cytoplasmic vacuole formation in human PC3 cells after 4 to 8 hrs by ER-tracker staining based fluorescence microscopy. The format is functional, cell-based. Put shortly: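 PC3 cells incubated with vehicle or agent for 0, 4 or 8 h. They were then stained at 37 °C for 15 min with ER-Tracker (1:3000) plus 10 μg/mL Hoechst 33342, washed with PBS and imaged by fluorescence/confocal microscopy.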

Test [7] has as its system PC-3. Put plainly: Induction of ER stress in human PC3 cells assessed as upregulation of GRP78 after 4 hrs by Western blot analysis. It counts as functional, cell-based. Put shortly:
as §1

Test [8] relates to PC-3. Put plainly: Cytotoxicity against human PC3 cells assessed as reduction in cell viability at 1 uM after 24 hrs in presence of PI3K inhibitor 3-MA by MTT assay. The format is functional, cell-based. Put shortly: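 PC3 cells pretreated with autophagy inhibitor 3-MA or E64d, then given 1 μM compound for 24 h. Viability measured by MTT (4 h, 570 nm). Morphology checked by phase-contrast microscopy.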

The subject of test [9] is PC-3M. Nature of the test: Antitumor activity against human PC3M-lluc-C6 cells xenografted in athymic Balb/c mouse assessed as decrease in tumor burden by measuring photon intensity at 15 mg/kg, ip measured on day 18 by bioluminescence method (reference value: 2.332 x 10^10 photons/s/cm2). It counts as functional. In general terms: A xenograft is tissue or cells of one species grown in another, often human tumour cells in immunodeficient mice.

Test [10] has as its system PC-3M. Nature of the test: Antiproliferation activity against human PC3M-lluc-C6 cells xenografted in athymic Balb/c mouse assessed as decrease in cell viability at 15 mg/kg, ip administered every 2 days for 18 days by H and E staining based microscopic analysis. It counts as functional, organism-based. Put shortly:
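Male BALB/c-nu mice, 6 weeks old, each given 5 × 10^6 PC3M-luc-C6 cells subcutaneously in the right anterior flank. At ~0.1 cm3 tumor, groups of n = 5 received 15 mg/kg i.p. every 2 days. Docetaxel 15 mg/kg was the positive control. Tumor tissue stained with H&E or anti-Ki67 (1:500) overnight at 4 °C, HRP/DAB, hematoxylin counterstain, examined by microscopy.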

Activity calls are given as the source filed them. The calls are words filed in the database; no cut-off is given here.

In the case of `Cc1cc(C)cc(COc2cc3c(cc2OCc2cc(C)cc(C)c2)[C@@H]2C[C@H](O)C[C@@H](C)N2CC3)c1` (racemic), the Activity is recorded as 13.7 - 14.9% in [1], 11.9 - 14.5% in test [2] and 1.766 ×10⁹ /s/cm2 in test [9]. Further, in test [3], the viability at 2 µM worked out at 40%. Moreover, the outcome in [4], in test [5], in [6], in test [7] and in [10] was Active. The result in [8] was inactive.
